Converted amounts (≈) assume the structure as drawn. The source made the active and inactive calls. The calls are words filed in the database; no cut-off is given here.
What was measured:
Candida albicans [1] = assay: Antibiofilm activity in Candida albicans SC5314 assessed as appearance of fungal cells in yeast shape with few mycelia measured after 24 hrs by inverted microscopic analysis; type: functional, organism-based; settings: dose 0.27-1.06 µg/ml
Summary of the method: (§1)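 Log-phase C. albicans in RPMI1640+10% FBS at 1×10^5 CFU/mL allowed to adhere in 24-well plates for 90 min at 30 °C; unattached medium removed. 1 mL medium with drug (0.27, 0.53, 1.06 µg/mL) or without drug added; 24 h at 30 °C. Biofilm stained with crystal violet 30 min, washed 3× with PBS, viewed by inverted microscope.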

Candida albicans [2] = assay: Antibiofilm activity in Candida albicans SC5314 assessed as appearance of yeast form of fungal cells at 0.27 microg/ml measured after 24 hrs by inverted microscopic analysis; type: functional, organism-based; settings: dose 0.27 µg/ml; summary of the method: as §1
Candida albicans [3] = assay: Antifungal activity against Candida albicans assessed as inhibition of mycelia formation at 0.27 to 1.06 microg/ml measured after 4 to 8 hrs by inverted microscopic analysis; type: functional, organism-based; settings: dose 0.27-1.06 µg/ml, time 4-8 hrs
Summary of the method: (§2)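 Hyphae were induced in SD+10% FBS or in Spider medium. Log-phase cells at 1×10^5 CFU/mL final, 1 mL per well in 24-well plates, 3 wells per group. Drug at 0.27, 0.53 or 1.06 µg/mL, fluconazole, or no-drug control. Incubated at 30 °C; hyphal formation observed and photographed by inverted microscope at 4 h and 8 h.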

Candida albicans [4] = assay: Induction of morphological changes in Candida albicans assessed as cell enlargement at 0.53 to 1.06 microg/ml incubated for 16 to 24 hrs by transmission electron microscopic analysis; type: functional, organism-based; settings: dose 0.53-1.06 µg/ml, time 16-24 hrs
Summary of the method: (§3)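 C. albicans at 5×10^5 CFU/mL in SDB shaken with drug (0.27, 0.53, 1.06 µg/mL), fluconazole or no drug at 30 °C, 150 r/min, for 16-24 h. Pellets washed with PBS and fixed in cold 3% paraformaldehyde/2.5% glutaraldehyde at 4 °C, then 1% OsO4. Dehydrated in acetone and embedded in Epon-812. 60-90 nm sections stained with uranyl acetate and lead citrate, imaged by TEM.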

Candida albicans [5] = assay: Antibiofilm activity in Candida albicans SC5314 assessed as appearance of fungal cells in pseudomycelial shape with few mycelia measured after 24 hrs by inverted microscopic analysis; type: functional, organism-based; settings: dose 0.27-1.06 µg/ml; summary of the method: as §1
Candida albicans [6] = assay: Induction of morphological changes in Candida albicans assessed as unclear cell membrane outline at 0.53 to 1.06 microg/ml incubated for 16 to 24 hrs by transmission electron microscopic analysis; type: functional, organism-based; settings: dose 0.53-1.06 µg/ml, time 16-24 hrs; summary of the method: as §3
Candida albicans [7] = assay: Induction of morphological changes in Candida albicans assessed as incomplete cell wall structure at 0.53 to 1.06 microg/ml incubated for 16 to 24 hrs by transmission electron microscopic analysis; type: functional, organism-based; settings: dose 0.53-1.06 µg/ml, time 16-24 hrs; summary of the method: as §3
16HBE14o- = assay: Cytotoxicity against human 16HBE14o- cells assessed as reduction in cell viability at <=4 microg/ml incubated for 48 hrs by CCK8 assay; type: toxicity, cell-based; settings: dose < 4 µg/ml
Summary of the method: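 16HBE cells in RPMI1640 with 10% FBS and 1% antibiotics, seeded in 96-well plates and attached for 24 h at 37 °C. Drug serially diluted 5-fold from 100 µg/mL in complete medium, with growth and blank controls. Exposure 48 h, then viability read with CCK8 reagent.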

Candida albicans [8] = assay: Induction of morphological changes in Candida albicans assessed as blurred boundary between cell wall and cell membrane at 0.53 to 1.06 microg/ml incubated for 16 to 24 hrs by transmission electron microscopic analysis; type: functional, organism-based; settings: dose 0.53-1.06 µg/ml, time 16-24 hrs; summary of the method: as §3
Candida albicans [9] = assay: Induction of morphological changes in Candida albicans assessed as absence of intracellular substance at 0.53 microg/ml incubated for 16 to 24 hrs by transmission electron microscopic analysis; type: functional, organism-based; settings: dose 0.53 µg/ml, time 16-24 hrs; summary of the method: as §3
Candida albicans [10] = assay: Antibiofilm activity in Candida albicans SC5314 assessed as appearance of pseudomycelial form of fungal cells at 0.27 microg/ml measured after 24 hrs by inverted microscopic analysis; type: functional, organism-based; settings: dose 0.27 µg/ml; summary of the method: as §1
Candida albicans [11] = assay: Antifungal activity against Candida albicans assessed as increase in pseudomycelial fungal cells at 0.27 to 1.06 microg/ml measured after 4 to 8 hrs by inverted microscopic analysis; type: functional, organism-based; settings: dose 0.27-1.06 µg/ml, time 4-8 hrs; summary of the method: as §2
Candida albicans [12] = assay: Induction of morphological changes in Candida albicans assessed as effect on cytoplasmic structure at 0.53 to 1.06 microg/ml incubated for 16 to 24 hrs by transmission electron microscopic analysis; type: functional, organism-based; settings: dose 0.53-1.06 µg/ml, time 16-24 hrs; summary of the method: as §3
Cell membrane [13] = assay: Induction of cell membrane permeability in Candida albicans assessed as increase in fluorescence intensity by multifunctional enzymatic assay; type: subcellular
Candida albicans [14] = assay: Induction of morphological changes in Candida albicans assessed as loose distribution of cytoplasm at 0.53 microg/ml incubated for 16 to 24 hrs by transmission electron microscopic analysis; type: functional, organism-based; settings: dose 0.53 µg/ml, time 16-24 hrs; summary of the method: as §3
Candida albicans [15] = assay: Antifungal activity against Candida albicans assessed as sparse distribution of fungal cells at 0.27 to 1.06 microg/ml measured after 4 to 8 hrs by inverted microscopic analysis; type: functional, organism-based; settings: dose 0.27-1.06 µg/ml, time 4-8 hrs; summary of the method: as §2
Candida albicans [16] = assay: Antifungal activity against drug sensitive Candida albicans SC5314 assessed as inhibition of fungal growth incubated for 24 hrs by CLSI protocol based microdilution method; type: functional
Summary of the method: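 Broth microdilution of log-phase C. albicans at 1×10^5 CFU/mL in Sabouraud liquid medium (SDB). Compounds serially diluted 5-fold to final 200-0.064 µg/mL, DMSO below 0.1%. Triplicate wells, 200 µL final volume, with growth, blank and fluconazole controls. Incubated 24 h at 30 °C, OD read at 630 nm; experiment repeated three times.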

Candida albicans [17] = assay: Antifungal activity against Candida albicans assessed as increase in pseudomycelial fungal cells with reduction in mycelial formation at 0.27 to 1.06 microg/ml measured after 8 hrs by inverted microscopic analysis; type: functional, organism-based; settings: dose 0.27-1.06 µg/ml; summary of the method: as §2
Candida albicans [18] = assay: Antibiofilm activity in Candida albicans SC5314 assessed as appearance of short mycelia at 0.27 microg/ml measured after 24 hrs by inverted microscopic analysis; type: functional, organism-based; settings: dose 0.27 µg/ml; summary of the method: as §1
Candida albicans [19] = assay: Antifungal activity against Candida albicans assessed as reduction in invasion ability at 0.27 to 1.06 microg/ml measured after 4 to 8 hrs by inverted microscopic analysis; type: functional, organism-based; settings: dose 0.27-1.06 µg/ml, time 4-8 hrs; summary of the method: as §2
Candida albicans [20] = assay: Induction of morphological changes in Candida albicans assessed as effect on cytoplasmic morphology at 0.53 to 1.06 microg/ml incubated for 16 to 24 hrs by transmission electron microscopic analysis; type: functional, organism-based; settings: dose 0.53-1.06 µg/ml, time 16-24 hrs; summary of the method: as §3
Cell membrane [21] = assay: Induction of cell membrane permeability in Candida albicans assessed as increase in red fluorescence incubated for 16 to 24 hrs by PI staining based fluorescence microscopic analysis; type: subcellular; settings: time 16-24 hrs
Summary of the method: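 C. albicans at 1×10^5 CFU/mL in SDB grown with drug (0.27, 0.53, 1.06 µg/mL), fluconazole or no drug at 30 °C, 150 r/min, for 16-24 h. Cells washed and resuspended in PBS at 2×10^6 CFU/mL. Stained with propidium iodide (final 5 µg/mL) 30 min at room temperature in the dark, then washed. Imaged by fluorescence microscopy and fluorescence intensity measured.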

Candida albicans [22] = assay: Antifungal activity against Candida albicans assessed as increase in yeast fungal cells at 0.27 to 1.06 microg/ml measured after 4 to 8 hrs by inverted microscopic analysis; type: functional, organism-based; settings: dose 0.27-1.06 µg/ml, time 4-8 hrs; summary of the method: as §2

## O=C(Cn1cc(COC(Cn2ccnc2)c2ccc(Cl)cc2Cl)nn1)c1ccc2ccccc2c1 (stereo not drawn)
Candida albicans [1]
  Activity: Dose-dependent-effect
Candida albicans [2]
  Activity: Active
Candida albicans [3]
  Activity: Active
Candida albicans [4]
  Activity: Active
Candida albicans [5]
  Activity: Dose-dependent-effect
Candida albicans [6]
  Activity: Active
Candida albicans [7]
  Activity: Active
16HBE14o-
  Activity: Non-toxic
Candida albicans [8]
  Activity: Active
Candida albicans [9]
  Activity: Active
Candida albicans [10]
  Activity: Active
Candida albicans [11]
  Activity: Active
Candida albicans [12]
  Activity: Active
Cell membrane [13]
  Activity: Dose-dependent-effect; Better Than That Of Fluconazole Group
Candida albicans [14]
  Activity: Active
Candida albicans [15]
  Activity: Active
Candida albicans [16]
  MIC50: 0.53 µg/mL (≈ 1.05 µM)
Candida albicans [17]
  Activity: Active
Candida albicans [18]
  Activity: Active
Candida albicans [19]
  Activity: Active; Better Than That Of Fluconazole Group
Candida albicans [20]
  Activity: Active
Cell membrane [21]
  Activity: Dose-dependent-effect
Candida albicans [22]
  Activity: Active

From ChEMBL document CHEMBL6177924, “Synthesis and antifungal evaluation of new azole derivatives containing 1,2,3-triazole” (RSC Med Chem, 2025)
